Assay outcomes: PubChem BioAssay, several laboratories
MPTP inh: inhibitors of mitochondrial permeability transition pore. isolated mouse mitochondria, Ca2+ swelling absorbance, 30 min. inhibition, % at 10 µM. 360,000 tested, 1.4% active. AID 602449;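 active means inhibition of 50% or more, scaled per plate between neutral and stimulator controls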
V-ATPase pHluor: regulators of yeast V-ATPase proton transport. S. cerevisiae, pHLuorin cytosolic pH fluorescence. response, % at 10 µM. 350,000 tested, 0.37% active. AID 504577; in the data active means response mostly above about 7.3%, no sharp cut-off; inactive means mostly below about 5.4%; further: actives read high
ADAM10 inh: inhibitors of human ADAM10; O14672; recombinant ADAM10, EDANS/DABCYL FRET peptide cleavage, 3 h; inhibition, % at 7 µM; 370,000 tested, 0.62% active;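 active means inhibition above a per-campaign cutoff equal to the mean of compounds falling between control-based bounds plus 3 SD, cut at about 20% in these data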
Target sequence (O14672 214-748 limits assumed): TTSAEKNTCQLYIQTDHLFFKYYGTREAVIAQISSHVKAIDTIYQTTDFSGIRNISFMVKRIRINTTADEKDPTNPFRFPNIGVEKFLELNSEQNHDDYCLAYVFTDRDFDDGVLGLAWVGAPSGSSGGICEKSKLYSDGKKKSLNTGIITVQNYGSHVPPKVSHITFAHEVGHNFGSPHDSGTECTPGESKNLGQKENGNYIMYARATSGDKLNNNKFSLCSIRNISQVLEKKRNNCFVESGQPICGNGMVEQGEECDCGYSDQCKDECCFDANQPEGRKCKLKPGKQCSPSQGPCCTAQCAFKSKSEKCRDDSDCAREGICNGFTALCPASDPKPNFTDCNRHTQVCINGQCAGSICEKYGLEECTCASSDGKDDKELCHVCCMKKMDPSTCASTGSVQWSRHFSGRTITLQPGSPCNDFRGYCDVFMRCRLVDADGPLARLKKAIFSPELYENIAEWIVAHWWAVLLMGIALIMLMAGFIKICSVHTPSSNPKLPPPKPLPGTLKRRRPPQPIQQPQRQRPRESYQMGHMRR
aDG glyco act: alpha-DG glycosylation activation; Pro5-aDG cells, alpha-DG glycosylation AlphaScreen (IIH6); 0% Pro5, 100% B10-LARGE cell signal; activation, % at 10 µM; 360,000 tested, 0.22% active; AID 624168;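 active means activation of at least 8% versus controls, or a plate z-score of at least 8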;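 further: Pro5 are CHO cells carrying HIG-tagged alpha-DG that lacks glycosylation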
ADAM17 inh: inhibitors of human ADAM17 | P78536 | recombinant ADAM17, EDANS/DABCYL FRET peptide cleavage | inhibition, % at 6.95 µM | 370,000 tested, 0.83% active | AID 720648;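 active means inhibition above the mean of compounds lying between control limits plus 3 SD, set per campaign, cut at about 8.5% in these data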
Hep lipid drop: modulators of hepatic lipid droplet formation; 240,000 tested, 0.4% active; inhibition, % at 6.5 µM; AML12 mouse hepatocytes, oleate lipid droplets, BODIPY imaging; AID 1656;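 active means lipid droplet intensity inhibited by at least 50%, with more than 500 cells counted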
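Material – mouse AML12 hepatocyte cell line, fixed after treatment · Compound dosing – one dose, 6.5 µM compound · Times – compound with oleate, overnight · Measured by – Image-based BODIPY and DAPI two-channel analysis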
ADAM10 confirm: human ADAM10 inhibition, confirmation; shares compounds with ADAM10 inh; ADAM10 QFRET peptide cleavage, EDANS fluorescence; inhibition, % at 6.95 µM; 2,100 tested, 1% active; AID 743208;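 active means inhibition above about 20% chosen separately for each screening run, limit read from the data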
ADAM17 ctr: ADAM17 inhibition, counter-screen for ADAM10 exosite hits | shares compounds with ADAM10 inh | AID 743214 | ADAM17 QFRET peptide cleavage, EDANS fluorescence | 2,100 tested, 0.5% active | inhibition, % at 6.95 µM;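 active means mean triplicate inhibition above the solvent-only control wells' mean plus 3 SD, cut at about 12% in these data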
Large screens that a line does not name were inactive (follow-up assays come after a bar, where shown). Compounds with a hit are over-represented: about 3.1% of the library has one in this group of screens.

COc1ccc(-c2csc(NC(=O)c3c(OC)cccc3OC)n2)cc1	ADAM10 inh 30 | ADAM10 confirm inactive | ADAM17 ctr inactive
O=C(CCn1c(=O)oc2ccccc21)N1CCN(C(c2ccccc2)c2ccccc2)CC1	ADAM10 inh 27 (no result: Hep lipid drop) | ADAM10 confirm inactive | ADAM17 ctr inactive
CCn1c(Cc2cccs2)nnc1SCC(=O)c1ccc(Cl)cc1	none (no result: MPTP inh, V-ATPase pHluor, aDG glyco act, Hep lipid drop)
COc1cccc(NC(=O)CN2C(=O)CSc3ccc(S(=O)(=O)N4CCC(C)CC4)cc32)c1	ADAM10 inh 21 | ADAM10 confirm inactive | ADAM17 ctr inactive
Cc1cccc[n+]1CC(=O)/C=C1\N(C)c2ccccc2C1(C)C	none (no result: Hep lipid drop)
CCOc1ccc(NC(=O)CN(C)C(=O)CSCc2cccc(C)c2)cc1OCC	ADAM10 inh 30 (no result: Hep lipid drop) | ADAM10 confirm inactive | ADAM17 ctr inactive
O=C(Nc1ccccc1)OC1CC2CC1[C@H]1CCCCN1[C@H]2Cc1ccccc1 (stereo partly specified)	none (no result: MPTP inh, V-ATPase pHluor, aDG glyco act, Hep lipid drop)
C=CCC[C@H](Cc1ccc(F)cc1)C(=O)OC[C@@H](Cc1c[nH]c2ccccc12)NC(=O)[C@H](CC=C)CC(=O)NCCO	ADAM10 inh 21 (no result: Hep lipid drop) | ADAM10 confirm inactive | ADAM17 ctr inactive
O=C(Nc1cc(Cl)ccc1O)c1cc2n(n1)C(C(F)(F)F)CC(c1ccc3c(c1)OCO3)N2 (stereo unspecified)	ADAM10 inh 29 | ADAM10 confirm inactive | ADAM17 ctr inactive
Cc1ccc(S(=O)(=O)Nc2ccccc2NS(=O)(=O)c2ccc(C)cc2)cc1	ADAM10 inh 22 (no result: V-ATPase pHluor, Hep lipid drop) | ADAM10 confirm inactive | ADAM17 ctr inactive
COc1cc(CN2CCC(CO)(CCOc3ccccc3)CC2)cc(OC)c1OC	none
CSc1nnc(CSCc2ccc(Cl)cc2Cl)n1-c1ccccc1	ADAM10 inh 23 (no result: Hep lipid drop) | ADAM10 confirm inactive | ADAM17 ctr inactive
COc1ccc(CNC(=O)O[C@@H]2C[C@H]3C(=O)N(c4ccccc4)C(=O)[C@H]3[C@@]3(CN(S(=O)(=O)c4ccc(C)cc4)C[C@H]3C)[C@@H]2O)cc1OC	ADAM10 inh 20 (no result: Hep lipid drop) | ADAM10 confirm inactive | ADAM17 ctr inactive
C/C=C(\C)C(=O)N1CC2(CC(c3cccc(NC(=O)COc4ccc(Cl)cc4)c3)=NO2)C[C@@H]1C(N)=O (stereo partly specified)	ADAM10 inh 85 | ADAM10 confirm inactive | ADAM17 ctr inactive
O=S(=O)(Nc1ccc(N=Nc2ccccc2)cc1)c1ccccc1	ADAM10 inh 20 | ADAM10 confirm inactive | ADAM17 ctr inactive
CC(C)(C)OC(=O)NCCCC[C@H](NC(=O)c1nc[nH]c1C(=O)NC(c1ccccc1)c1ccccc1)C(=O)OC(C)(C)C	ADAM10 inh 22 | ADAM10 confirm inactive | ADAM17 ctr inactive
CC(OC(=O)c1ccc(NS(=O)(=O)c2ccc3[nH]c(=O)[nH]c3c2)cc1)C(=O)Nc1ccc(Cl)cc1 (stereo unspecified)	none
Cc1ccc2cccc(Oc3ncnc4scc(-c5ccccc5)c34)c2n1	none
S=c1[nH]nc(-c2cc(-c3ccsc3)n[nH]2)n1-c1cccc2ccccc12	ADAM10 inh 23 | ADAM10 confirm inactive | ADAM17 ctr inactive
COc1cccc(-c2cc(C(C)=O)c3n(c2=O)CCC3)c1OC	none (no result: MPTP inh, V-ATPase pHluor, aDG glyco act, Hep lipid drop)
COc1ccccc1NS(=O)(=O)c1cccc(C(=O)OCc2nc3ccccc3s2)c1	ADAM10 inh 21 | ADAM10 confirm inactive | ADAM17 ctr inactive
CCO[C@H]1OC(C(=O)Nc2ccccc2)=C[C@@H](c2ccc(Br)cc2)[C@@H]1CCCO	ADAM10 inh 24 | ADAM10 confirm inactive | ADAM17 ctr inactive
CC(C)(C)c1ccc2c(c1)OC(C(=O)N/N=C\c1ccc(-c3cccc(C(=O)O)c3)o1)CO2 (stereo unspecified)	none
CCC(C)(C)NC(=O)C(c1ccc(OC)cc1)N(Cc1ccco1)C(=O)CCC(=O)Nc1cc(C)on1 (stereo unspecified)	none
Cc1ccc(S(=O)(=O)N2CCCC(C(=O)Nc3c(C)n(C)n(-c4ccccc4)c3=O)C2)cc1C (stereo unspecified)	none (no result: MPTP inh, V-ATPase pHluor, aDG glyco act, Hep lipid drop)
CCCCOc1ccc(C(=O)NC2CCCCN(Cc3cccc(Cl)c3)C2=O)cc1 (stereo unspecified)	none (no result: MPTP inh, V-ATPase pHluor, aDG glyco act, Hep lipid drop)
Cn1c(N/N=C/c2cccs2)nc2c1c(=O)n(Cc1ccccc1)c(=O)n2C	ADAM10 inh 26 | ADAM10 confirm inactive | ADAM17 ctr inactive
CC[n+]1c(C)sc2c(C)cc(C)cc21	none
C=CCC[C@H](Cc1ccc(F)cc1)C(=O)OC[C@@H](C)NC(=O)[C@@H](CC=C)CC(=O)N[C@H](CO)Cc1ccccc1	none (no result: Hep lipid drop)
COC(=O)[C@]12C[C@H](CC(=O)NCC3CCCCC3)C(=O)N(Cc3cccc4ccccc34)C1=C[C@H](C(C)(C)C)O[C@@H]2C	none (no result: MPTP inh, V-ATPase pHluor, aDG glyco act, Hep lipid drop)
CC(C)(C)[C@H](NC(=O)c1cc(Cl)cc(Cl)c1)C(=O)N1CCC[C@H]1C(=O)N[C@H](C#N)CC(=O)O	none (no result: MPTP inh, V-ATPase pHluor, aDG glyco act, Hep lipid drop)
CC(C)(C)OC(=O)CNC(=O)c1[nH]cnc1C(=O)N[C@@H](CCCCNC(=O)OC(C)(C)C)C(=O)OC(C)(C)C	ADAM10 inh 23 | ADAM10 confirm inactive | ADAM17 ctr inactive
CC(O)(c1ccccc1)c1nc(-c2csc3ccccc23)cs1 (stereo unspecified)	ADAM10 inh 21 (no result: V-ATPase pHluor, Hep lipid drop) | ADAM10 confirm inactive | ADAM17 ctr inactive
CCCCNC(=O)C[C@@H]1C[C@@]2(C(=O)OC)CC(C)(C)CC=C2N(Cc2ccc3c(c2)OCO3)C1=O	none (no result: V-ATPase pHluor, Hep lipid drop)
CCN1C(=O)c2ccccc2Sc2ccc(C(=O)NC(C)C)cc21	none
COCCN(C(=O)c1cc2c(s1)CCCCC2)c1c(N)n(Cc2ccccc2)c(=O)[nH]c1=O	none (no result: Hep lipid drop)
CCCCCCCOc1ccc(C2(C)NC(=O)NC2=O)cc1 (stereo unspecified)	ADAM10 inh 21 | ADAM10 confirm inactive | ADAM17 ctr inactive
COc1cccc(-c2csc(NC(=O)Nc3ccccc3)n2)c1	ADAM10 inh 25 | ADAM10 confirm inactive | ADAM17 ctr inactive
CN1[C@H](Cc2ccccc2)COc2cc(N3CCSCC3)ccc2S1(=O)=O	none (no result: MPTP inh, V-ATPase pHluor, aDG glyco act, Hep lipid drop)
O=S(=O)(Nc1cc(C(F)(F)F)ccc1N1CCOCC1)c1ccc2ccccc2c1	ADAM10 inh 24 | ADAM10 confirm inactive | ADAM17 ctr inactive
